# Where two headings read alike, the source gives them in different places.
# Assays:
# [1] = type: in vivo, human
# Outline: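 Eight healthy men (21–65 y) taking no medicines or vitamins, randomized 1:1, double-blind crossover. After a ≥10 h fast, seated subjects swallowed 500 mg test formulation or 500 mg control (150 mg AA + 350 mg starch) with 240 mL water. Heparinized blood sampled 0.25–24 h post dose, spun 3500 rpm, 4 °C, 10 min; plasma at −20 °C, AA by HPLC; mean ± SD.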
# [2] = Particle size and ζ-potential by dynamic light scattering; type: physicochemical; settings: 25 °C
# Outline: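 Test-compound-loaded fiber-reinforced phospholipid vesicles were diluted 10-fold in distilled water to avoid scattering artefacts. Size and ζ-potential were then measured by dynamic light scattering on a Zetasizer Nano ZS at 25 °C, with intensity read at a scattering angle of 90.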
# [3] = male, human, plasma, po, 150 mg
# [4] = plasma vitamin C, single oral dose 500 mg (150 mg AA), fasting, mean ± SD
smiles,measurement,setting,value
"O=C1O[C@H]([C@@H](O)CO)C(O)=C1O [AA, L-ascorbic acid]",Cmax,[1]; [3],12300 ± 3800 ng/mL
same,half-life,[1]; [3],3.14 ± 2.01 h
same,k el,[1]; [3],8.61e-05 s⁻¹
same,AUC0–t,[1]; [4],9.38 ± 4.91 mg·h/dL
same,AUC0–∞,[1]; [4],9.66 ± 5.02 mg·h/dL
same,Tmax,[1]; [4],3.56 ± 0.62 h
same,AUC,[1]; single oral dose,9.66 mg/dL
same,AUC0–t,[1]; single oral dose,9.38 mg/dL
same,ζ-potential,[2],−20 to 10 mV
